The list is not random: actives were taken first. Their share in the collection is about 3.9%.
CHOP UPR activ: activators of apoptotic CHOP UPR arm, primary screen, cell-based, CHO-CHOP luciferase reporter, luminescence, uHTS | UPR activation; percent of tunicamycin response over DMSO baseline | activation, % at 10 µM | 0.34% of 330,000 active;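 active means at 10 µM dose, activation of 40% or more, normalized to positive control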;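 further: 100% = tunicamycin at 10 µg/mL and 0% = DMSO alone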
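System: CHO CHOP reporter cells. Amount: 500 cells per well. Buffer or medium: F12 medium, 10% FBS. Compound dosing: one dose, 10 µM in 0.5% DMSO. Incubation: 6 h compound exposure at 37 °C after overnight seeding. Technique: Steady-Glo luciferase luminescence. Benchmarks: tunicamycin and DMSO controls.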
Jurkat NFkB inh: inhibitors of induced NF-kB luciferase reporter, primary screen, TCR NF-kB activation inhibitor project, cell-based, luminescence, uHTS; 0.53% of 330,000 active; inhibition, % at 4 µM; Jurkat, PMA/ionomycin-induced NF-kB luciferase reporter; in the data active means inhibition above about 50%
CHOP inhibitor: inhibitors of CHOP promoter induction, primary screen, cell-based, unfolded protein response, luciferase reporter; inhibition, % at 10 µM; CHO-K1 CHOP-promoter luciferase, tunicamycin-induced, 15-18 h; 3.8% of 220,000 active;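 active means compounds that reduced the stress-induced luciferase reporter signal by more than about 70% of percent inhibition, limit read from the data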;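 further: 0% = tunicamycin plus vehicle and 100% = wells without tunicamycin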
Gli-Sufu block: Gli-Sufu pathway antagonists, primary screen, luciferase luminescence, Sufu-KO-LIGHT cells, uHTS. Sufu-KO-LIGHT fibroblasts, Gli luciferase reporter luminescence. inhibition, % at 5 µM. 0.74% of 340,000 active;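 active means inhibition above about 55%, limit read from the data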;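 further: 0% = DMSO-treated cells and 100% = wells with medium but no cells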
697 NFkB inh: inhibitors of PMA/ionomycin-induced NF-kB reporter, 697 cells, primary screen, B-cell NF-kB inhibitor project, cell-based, luminescence, uHTS. 0.33% of 330,000 active. 697 B-cell NF-kB luciferase reporter, 16 h. inhibition, % at 4 µM; in the data active means inhibition above about 35%
XBP1 UPR activ: activators of adaptive XBP1 UPR arm, primary screen, cell-based, CHO-XBP1 luciferase reporter, luminescence, uHTS; IRE1-XBP1 UPR activation; percent of tunicamycin response, DMSO as zero; activation, % at 20 µM; 0.33% of 330,000 active; AID 463104, 2010;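 active means versus positive control, 20 µM dose yields 30% or more activation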;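 further: 100% = tunicamycin at 10 µg/mL and 0% = DMSO only wells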
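Material: CHO-XBP1 cells stably carrying IRE1-XBP1-driven luciferase reporter / Amount: 1000 cells per well / Compound: 20 µM, 1% DMSO / Times: 6 h treatment, 37 °C / Detection: luciferase luminescence / Measure: % activation of reporter signal versus tunicamycin and DMSO controls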
697 NFkB conf: PMA/ionomycin-induced NF-kB reporter inhibitors, 697 retest, confirmation, B-cell NF-kB inhibitor project, cell-based, luminescence, single concentration | shares compounds with 697 NFkB inh | 697 B-cell NF-kB luciferase, 16 h | inhibition, % at 4 µM | 35% of 2,000 active; in the data active means inhibition mostly above about 28%, no sharp cut-off; inactive means mostly below about 22%
UPR CHOP confirm: activators of apoptotic CHOP UPR arm, confirmation, cell-based, CHO-CHOP luciferase reporter, single concentration; shares compounds with CHOP UPR activ; CHO-CHOP cells, CHOP-luciferase reporter luminescence; percent of tunicamycin response, DMSO as zero; activation, % at 10 µM; 64% of 1,000 active; in the data active means activation above about 33%;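 further: 0% = DMSO wells and 100% = tunicamycin 10 µg/mL wells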
Gli antag conf: Gli-SUFU pathway antagonists, confirmation, single concentration, luciferase luminescence, Sufu-KO-LIGHT cells. 40% of 2,500 active. inhibition, % at 5 µM. AID 602428, 2012. shares compounds with Gli-Sufu block. Gli luciferase reporter;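 active means mean inhibition at 5 µM reaching about 45%, limit read from the data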;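 further: plate controls were DMSO-treated cells for no effect and wells lacking cells for full effect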
Gli cytotox: cytotoxicity in Sufu-KO-LIGHT cells, confirmation, cytotoxicity control for Gli-SUFU antagonist project, cell-based, ATP luminescence, single concentration; shares compounds with Gli-Sufu block; cytotoxicity, % at 5 µM; 32% of 2,500 active; AID 651994, 2013;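 active means mean cytotoxicity at 5 µM above about 25%, limit read from the data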;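 further: cells exposed to compound overnight for roughly 16 to 18 hours; plate controls were DMSO wells with cells for no effect and medium without cells for full effect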
Wnt3a counter: Wnt3a reporter signal inhibition, confirmation, counter-screen for Gli-SUFU antagonist project, Wnt-LIGHT cells, luminescence, single concentration; Wnt3a-driven luciferase reporter; AID 651995, 2013; inhibition, % at 6.25 µM; shares compounds with Gli-Sufu block; 20% of 2,500 active;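 active means mean inhibition above about 25%, limit read from the data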
An asterisk follows results filed as active; ! = not confirmed by another sample.

Results for Cc1ccc2c(c1)c(N=Nc1ccc([N+](=O)[O-])cc1)c(O)n2C ?
CHOP UPR activ: 73*; Jurkat NFkB inh: 10; Gli-Sufu block: 51; 697 NFkB inh: 13; XBP1 UPR activ: 99*; UPR CHOP confirm: 3; Gli antag conf: 37; Gli cytotox: 14; Wnt3a counter: -14

How did CC1(C)CC(=O)C(=Cc2cn(-c3ccccc3)nc2-c2ccccc2)C(=O)C1 do in these assays?
CHOP UPR activ: 89*; Jurkat NFkB inh: 4; Gli-Sufu block: -19; 697 NFkB inh: 7; XBP1 UPR activ: 16; UPR CHOP confirm: 184*

What do the screens show for `COc1ccc(OC)c(S(=O)(=O)N2CCC(C(=O)N3CCCCCC3)CC2)c1`?
CHOP UPR activ: -1; Jurkat NFkB inh: -7; Gli-Sufu block: 20; 697 NFkB inh: -13; XBP1 UPR activ: 1

How did COc1ccc(C2OC34CCCCC3C(C#N)(C#N)C2(C#N)C(=N)O4)cc1 (stereo not drawn) do in these assays?
CHOP UPR activ: 54*; Jurkat NFkB inh: 11; CHOP inhibitor: 7; Gli-Sufu block: 1; 697 NFkB inh: 18; XBP1 UPR activ: -7; UPR CHOP confirm: 35*

How did COc1ccc(/C=C/c2ccc3cccc(O)c3n2)c(OC)c1OC do in these assays?
CHOP UPR activ: 135*; Jurkat NFkB inh: 8; Gli-Sufu block: -7; 697 NFkB inh: -207; XBP1 UPR activ: 11; UPR CHOP confirm: 31

Results for O=C(CN1CCN(Cc2ccc(F)cc2)CC1)Nc1nc2ccccc2s1 ?
CHOP UPR activ: 0; Jurkat NFkB inh: 12; Gli-Sufu block: 25; 697 NFkB inh: -9; XBP1 UPR activ: -3

What do the screens show for `COc1ccc2oc(C(=O)OCC(=O)N(CCC#N)c3ccccc3)c(C)c2c1`?
CHOP UPR activ: 0; Jurkat NFkB inh: 0; Gli-Sufu block: 8; 697 NFkB inh: -1; XBP1 UPR activ: -2

Results for CC(C)(C)N1CSC(=S)N(Cc2ccccc2)C1 ?
CHOP UPR activ: 86*; Jurkat NFkB inh: -9; CHOP inhibitor: 1; Gli-Sufu block: 1; 697 NFkB inh: 2; XBP1 UPR activ: -1; UPR CHOP confirm: 82*

How did COc1cc2c(c(OC)c1OC)-c1ccc(NC(=O)c3ccc(F)cc3)c(=O)cc1[C@@H](NC(C)=O)CC2 do in these assays?
CHOP UPR activ: -1; Jurkat NFkB inh: 44; Gli-Sufu block: 5; 697 NFkB inh: -1; XBP1 UPR activ: 9

Results for Cn1cccc1C(=O)OCc1csc(-c2ccccc2)n1 ?
CHOP UPR activ: 0; Jurkat NFkB inh: -121; CHOP inhibitor: 16; Gli-Sufu block: -113; 697 NFkB inh: -292; XBP1 UPR activ: -2; 697 NFkB conf: -341

What do the screens show for `Cc1cc(C(=O)COC(=O)c2ccco2)c(C)n1Cc1ccco1`?
CHOP UPR activ: -8; Jurkat NFkB inh: -51; CHOP inhibitor: 51; Gli-Sufu block: -21; 697 NFkB inh: -47; XBP1 UPR activ: -12

How did CC(=O)C1=NN(c2ccccc2)C(c2cccs2)N1c1ccc(N(C)C)cc1 (stereo not drawn) do in these assays?
CHOP UPR activ: 1; Jurkat NFkB inh: 41; CHOP inhibitor: 41; Gli-Sufu block: 79*; 697 NFkB inh: 69*; XBP1 UPR activ: 7; 697 NFkB conf: 38*; Gli antag conf: 79*; Gli cytotox: 33*; Wnt3a counter: -63

Results for C=C1C(=O)C=C[C@]2(C)C[C@@H]3OC(=O)[C@](C)(O)[C@H]3C[C@@H]12 ?
CHOP UPR activ: 59*; Jurkat NFkB inh: 42; CHOP inhibitor: 36; Gli-Sufu block: 16; 697 NFkB inh: -314; XBP1 UPR activ: 3; 697 NFkB conf: -198; UPR CHOP confirm: 56*

How did CCOc1ccc(S(=O)(=O)NCc2ccncc2)cc1NC(=O)c1ccccc1 do in these assays?
CHOP UPR activ: -1; Jurkat NFkB inh: 47; Gli-Sufu block: 63*; 697 NFkB inh: 45*; XBP1 UPR activ: -3; 697 NFkB conf: 84*; Gli antag conf: 66*; Gli cytotox: 28*; Wnt3a counter: 1

What do the screens show for `C=CCn1c(O)c(N=NC(=S)Nc2ccccc2F)c2cc(S(=O)(=O)N3CCOCC3)ccc21`?
CHOP UPR activ: 88*; Jurkat NFkB inh: 12; CHOP inhibitor: -28; Gli-Sufu block: 64*; 697 NFkB inh: -17; XBP1 UPR activ: -1; UPR CHOP confirm: 121*; Gli antag conf: 56*; Gli cytotox: 29*; Wnt3a counter: -23

What do the screens show for `N#C/C(=C/c1ccc(N2CCCCCC2)o1)c1ccc(F)cc1`?
CHOP UPR activ: 98*; Jurkat NFkB inh: 24; Gli-Sufu block: 11; 697 NFkB inh: -34; XBP1 UPR activ: 0; UPR CHOP confirm: 22

What do the screens show for `CCOc1ccc(CC(=O)Nc2ccc(S(=O)(=O)N3CCCC3)cc2)cc1`?
CHOP UPR activ: 0; Jurkat NFkB inh: -2; Gli-Sufu block: -1; 697 NFkB inh: 2; XBP1 UPR activ: -2

How did COc1ccc(CCNC(=O)c2cc3c(=O)n4cccc(C)c4nc3n(Cc3ccco3)c2=N)cc1OC do in these assays?
CHOP UPR activ: 245*; Jurkat NFkB inh: 38; Gli-Sufu block: 5; 697 NFkB inh: -124; XBP1 UPR activ: 1; UPR CHOP confirm: 1

How did Cc1ccc(-c2cn(-c3ccccc3)c3[n+]2CCCS3)cc1 do in these assays?
CHOP UPR activ: 1; Jurkat NFkB inh: 40; CHOP inhibitor: 36; Gli-Sufu block: 83*!; 697 NFkB inh: 56*!; XBP1 UPR activ: -2; 697 NFkB conf: 35*; Gli antag conf: 87*; Gli cytotox: 45*; Wnt3a counter: 45*

What do the screens show for `C=CCc1cccc(/C=N/NC(=O)c2ccccc2OC)c1O`?
CHOP UPR activ: 127*; Jurkat NFkB inh: 16; CHOP inhibitor: -37; Gli-Sufu block: -5; 697 NFkB inh: -13; XBP1 UPR activ: 3; UPR CHOP confirm: 2

Assay outcomes (PubChem BioAssay)
